The values below come from paper PMC10972827 (Food Chemistry: X, 2024).

In brackets after ≈: the same amount, converted by molar mass.

Assay [1] deals with α-amylase. In words: Fluorescence spectroscopy. The class given is binding. The method in brief:
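Commercial α-amylase (10 U/mL) mixed with each theaflavin monomer (10–200 μg/mL) at each temperature. Fluorescence spectra recorded at 278 nm over a 290–450 nm scan. Ksv derived from the Stern–Volmer relation (τ0 10−8 s). Ka and n derived from a log((F0−F)/F) vs log[Q] plot. ΔH and ΔS derived from a van't Hoff fit. Results given as mean ± SD.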

For assay [2], the system named is α-amylase. As to the kind of experiment: Inhibitory kinetic assay. The class given is biochemical. Particulars: Lineweaver-Burk double reciprocal plots, 0.5-2.0% starch. The method in brief:
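Commercial α-amylase (0.35 mL, 10 U/mL) preincubated alone or with theaflavin monomer for 5 min at 37 °C. Soluble starch (0.5, 1.0, 1.5, 2.0%) added and incubated 15 min at 37 °C. Reducing sugar measured with DNS reagent (100 °C, 5 min), A540. Initial velocities fitted to Michaelis–Menten for Km and Vmax. Inhibition type assigned from Lineweaver–Burk double-reciprocal plots. Results given as mean ± SD.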

Assay [3] addresses α-amylase. In words: α-amylase activity test. The assay is classed as biochemical. The settings on record: α-amylase 10 U/mL, 1% soluble starch, 37 °C.

For the molecule `O=c1c(O)cc([C@H]2Oc3cc(O)cc(O)c3C[C@H]2O)cc2c([C@H]3Oc4cc(O)cc(O)c4C[C@H]3O)cc(O)c(O)c12` [TF1, theaflavin], the “Ka (binding constant)” value with α-amylase [1] (298 K) is 4.4955 L/g; with α-amylase [1] (303 K), 5.1038 L/g; with α-amylase [1] (310 K) it was 5.6151 L/g. Further, the “Ksv (quenching constant)” value was found to be 4.7890 L/g in the assay with α-amylase [1] (298 K), 4.6468 L/g in the assay on α-amylase [1] (303 K) and 4.2950 L/g in the assay with α-amylase [1] (310 K). For the same molecule, in the assay with α-amylase [2], the “inhibition type against α-amylase” value is “mixed”. Moreover, the “IC50, inhibitory activity on α-amylase” value against α-amylase [3] was 71.43 µg/mL (≈ 127 µM).
